Here are results for 18 compounds from ChEMBL document CHEMBL4325899, “Synthesis and photocytotoxic activity of [1,2,3]triazolo[4,5-h][1,6]naphthyridines and [1,3]oxazolo[5,4-h][1,6]naphthyridines” (Eur J Med Chem, 2019).

Data set [1] can be described thus: Solubility of the compound in DMSO. It is filed as physicochemical.
In another data set the test system is A-375. Briefly: Phototoxicity against human A375 cells preincubated for 5 mins followed by compound washout and subsequent UV irradiation at 1.5 J/cm2 for 5 mins measured after 72 hrs by MTT assay. As to conditions: A-375, light or radiation study. It is filed as functional, cell-based. Summed up: (§1)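 Compounds were diluted in DMSO (0.5% final), applied in triplicate for 5 min, then washed out with PBS. After medium removal, cells were irradiated on ice for 5 min at 365 nm (1.5 J/cm²) and then kept 72 h at 37 °C. Viability was read by MTT at 540 nm and expressed relative to 0.5% DMSO controls given the same treatment. EC50 is the concentration killing 50%, as the mean ± SD of at least three experiments.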
In general terms: Tetrazolium dyes change colour on reduction, which living cells bring about.

The subject of a further data set is HT-29. Briefly: Phototoxicity against human HT-29 cells preincubated for 5 mins followed by compound washout and subsequent UV irradiation at 1.5 J/cm2 for 5 mins measured after 72 hrs by MTT assay. As to conditions: HT-29, light or radiation study. Type of data set: functional, cell-based. Put shortly:
as §1

Another data set concerns MCF7. Briefly: Phototoxicity against human MCF7 cells preincubated for 5 mins followed by compound washout and subsequent UV irradiation at 1.5 J/cm2 for 5 mins measured after 72 hrs by MTT assay. As to conditions: MCF7, light or radiation study. Type of data set: functional, cell-based. Put shortly: as §1
In a further data set the test system is MCF-10A. Briefly: Phototoxicity against human MCF10A cells preincubated for 5 mins followed by compound washout and subsequent UV irradiation at 1.5 J/cm2 for 5 mins measured after 72 hrs by MTT assay. It is filed as cell-based. As to conditions: light or radiation study. Summed up: as §1
A short description of data set [2]: Dark toxicity against human A375 cells preincubated for 5 mins followed by compound washout and measured after 72 hrs by MTT assay. Type of data set: cell-based, A-375. Summed up: (§2)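 Cells were plated and allowed to attach overnight. Compounds were diluted in DMSO (0.5% final), with each concentration in triplicate, and applied for 5 min. Cells were then washed in PBS and given fresh medium. Without irradiation, cells were held 72 h at up to 50 μM. MTT (5 mg/mL stock) was added for 4 h, crystals were dissolved in SDS/HCl overnight, and absorbance was read at 540 nm. CC50 is the concentration killing 50% of cells, taken as the mean of at least three experiments.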

A short description of data set [3]: Dark toxicity against human HT-29 cells preincubated for 5 mins followed by compound washout and measured after 72 hrs by MTT assay. Type of data set: cell-based. Summed up: as §2
Data set [4] in a line: Dark toxicity against human MCF7 cells preincubated for 5 mins followed by compound washout and measured after 72 hrs by MTT assay. It is filed as cell-based. Put shortly:
as §2

A short description of data set [5]: Dark toxicity against human MCF10A cells preincubated for 5 mins followed by compound washout and measured after 72 hrs by MTT assay. Type of data set: cell-based, MCF-10A. Summed up: as §2

As for `COc1cc(-n2nnc3c4[nH]c(=O)ccc4c(C)nc32)cc(OC)c1OC`, in data set [1], the solubility result is reported as “Insoluble”.
The same measure, in the same setting: next, `COc1cc(-c2nc3c(nc(C)c4ccc(=O)[nH]c43)o2)cc(OC)c1OC`: “Insoluble”; `COc1ccc(-c2ccc3c(C)nc4oc(-c5ccccc5)nc4c3n2)cc1`: “Insoluble”; `Cc1nc2oc(-c3ccccc3)nc2c2nc(-c3ccccc3)ccc12`: “Insoluble”.
Turning to `COc1ccc(-c2nc3c(nc(C)c4ccc(-c5ccccc5OC)nc43)o2)cc1`, the solubility result in [1] is on record as “Insoluble”.
The same measure, in the same setting: next, `COc1ccc(-c2ccc3c(C)nc4oc(-c5cc(OC)c(OC)c(OC)c5)nc4c3n2)cc1`: “Insoluble”; `COc1ccccc1-c1ccc2c(C)nc3c(nnn3-c3ccccc3)c2n1`: “Insoluble”; `COc1ccc(-c2nc3c(nc(C)c4ccc(=O)[nH]c43)o2)cc1`: “Insoluble”.
Still for that read-out and setting: next, `COc1ccc(-c2ccc3c(C)nc4oc(-c5ccc(OC)cc5)nc4c3n2)cc1`: “Insoluble”; `COc1cc(-n2nnc3c4nc(C)ccc4c(C)nc32)cc(OC)c1OC`: “Insoluble”.
Turning to `COc1cc(-n2nnc3c4nc(-c5ccccc5)ccc4c(C)nc32)cc(OC)c1OC`, the EC50 with A-375, in the data set on HT-29, in the data set with MCF7 and with MCF-10A was over 50 µM in each case. The CC50 at 72 h in [2], in data set [3], in data set [4] and in data set [5] was over 50 µM throughout. Moreover, the solubility result in data set [1] was “Soluble”.
`COc1ccc(-c2ccc3c(C)nc4c(nnn4-c4cc(OC)c(OC)c(OC)c4)c3n2)cc1`: the solubility result in data set [1] is on record as “Insoluble”.
`COc1cc(-c2nc3c(nc(C)c4ccc(C)nc43)o2)cc(OC)c1OC`: the concentration giving a half-maximal response (EC50) in the data set with A-375, with HT-29, in the data set on MCF7 and in the data set on MCF-10A was over 50 µM throughout. The CC50 at 72 h in data set [2], in data set [3], in data set [4] and in data set [5] was over 50 µM throughout. Moreover, the solubility result in data set [1] is “Soluble”.
In the case of `COc1ccccc1-c1ccc2c(C)nc3c(nnn3-c3cc(OC)c(OC)c(OC)c3)c2n1`, the concentration giving a half-maximal response (EC50) with A-375, in the data set with HT-29, with MCF7 and with MCF-10A was over 50 µM throughout. Also, the 50% cytotoxic concentration (CC50) at 72 h in data set [2], in [3], in [4] and in data set [5] was over 50 µM in each case. Besides, the solubility result in data set [1] is recorded as “Soluble”.
With `COc1ccc(-n2nnc3c4nc(-c5ccccc5)ccc4c(C)nc32)cc1`, the solubility result in data set [1] was “Insoluble”.
With `Cc1ccc2c(C)nc3c(nnn3-c3ccccc3)c2n1`, the concentration giving a half-maximal response (EC50) with A-375, with HT-29, in the data set on MCF7 and in the data set with MCF-10A was over 50 µM in each case. Further, the CC50 at 72 h in data set [2], in [3], in [4] and in data set [5] was over 50 µM in each case. In [1], the solubility entry is recorded as “Soluble”.
For `Cc1nc2c(nnn2-c2ccccc2)c2nc(-c3ccccc3)ccc12`, the concentration giving a half-maximal response (EC50) with A-375, in the data set with HT-29, with MCF7 and with MCF-10A was over 50 µM each time. The cytotoxic concentration (CC50) at 72 h in data set [2], in data set [3], in data set [4] and in data set [5] was over 50 µM throughout. Besides, in data set [1], the solubility result is given as “Soluble”.
Regarding `Cc1nc2c(nnn2-c2ccccc2)c2[nH]c(=O)ccc12`, the EC50 in the data set with A-375, in the data set on HT-29, with MCF7 and with MCF-10A was over 50 µM in each case. Also, the half-maximal cytotoxic concentration (CC50) at 72 h in [2], in [3], in data set [4] and in data set [5] was over 50 µM in each case. Further, in data set [1], the solubility entry is given as “Soluble”.

What is called EC50 is the concentration that produces a half-maximal response. Lower therefore signals an effect from little substance. As a reminder, the CC50 is the concentration giving 50% cytotoxicity. Low values mean harm at low concentration, high ones better tolerance by the cells.
